Reference: the RNAGym collection of RNA variant scans (doi:10.1038/nmeth.2970)

B1: NELF-E aptamer (parent)
chain: CCCAACGACUGCCGAGCGAGAUUACGCUUGAGCGCCCCACUGAGGAUGCCCACGGGCGAUUGGGGCACGG

Variants of: B1
Test: HiTS-RAP
Settings: with NELF-E (Drosophila)
Method in brief: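 Kd came from weighted Hill fits to the first binding curve, with intensities normalised to sequencing intensity and averaged per sequence, keeping only fits whose variance was below 1,000,000. That curve was imaged on an Illumina GAIIx flowcell, where sequenced aptamer DNA templates with a T7 promoter and ter site had been transcribed in situ by T7 RNA polymerase and halted by GST-Tus (30 minutes, 37°C). Before each image, clusters equilibrated for 30 minutes at room temperature with NELF-E-mOrange at 0.064 to 1000 nM in HEPES binding buffer.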

Variant	Kd
U23G G63U	12.9 nM
U22G U29G	5.4 nM
U22G U29C	5.92 nM
U22G U29A	5.82 nM
A24G A31U	6.88 nM
A24G A31G	6.54 nM
U23G G26U	6.03 nM
U23G G26A	6.05 nM
A24U U29G	6.22 nM
A24G C37U	15.3 nM
A24G C37G	7.93 nM
A24G C37A	10.1 nM
C25G G26U	5.3 nM
C25G G26C	6 nM
U29G G48A	11.3 nM
U29G G48U	6.22 nM
U23G C49G	7.29 nM
U23G C49U	15.6 nM
U23G A46G	59.5 nM
U23G A46U	69.3 nM
G26A C57U	6.13 nM
U29G G42A	24.6 nM
U29G G42U	10.4 nM
A24G G54A	11.9 nM

Variant	Kd
A24G G54U	7.49 nM
U23G C37U	13.8 nM
U23G C37A	13.4 nM
U23G C37G	7.9 nM
A24G C38U	8.33 nM
U29G G64U	6.21 nM
U29G G64A	7.34 nM
U29G G64C	5.11 nM
U29G A67G	5.86 nM
U29G A67U	6.79 nM
A24G G55A	11.1 nM
U23C U29G	4.34 nM
U29G C57U	5.61 nM
U23G G56A	8.2 nM
U23G G56U	5.61 nM
U28C U41C	98.6 nM
U28C U41G	11.9 nM
U23G A52G	4.37 nM
U23G A52U	17.6 nM
C27U U29G	4.7 nM
U23A U29G	5.75 nM
A24G G63A	14.3 nM
A24G G63U	11 nM
A24G G62A	26.1 nM

Variant	Kd
U22G G65U	6.22 nM
U22G G65C	13.4 nM
U28C A52U	32.7 nM
U29G C33G	6.45 nM
U29G C33U	6.03 nM
U29G G30U	5.81 nM
U29G G30C	5.14 nM
U29G G30A	5.05 nM
U23G G55C	6.97 nM
U23G G55A	7.34 nM
U23G G55U	8.32 nM
A24G C36U	6.95 nM
A24G C36G	8.51 nM
U22G U23G	6.17 nM
U22G U23A	6.19 nM
U22G U23C	4.62 nM
U23G A24U	6.08 nM
U23G A24G	5.97 nM
A24G G32A	5.64 nM
A24G G32U	6.57 nM
U23G U28G	7.22 nM
U23G U28C	9 nM
U23G U28A	5.01 nM
G26U U29G	7.41 nM

Variant	Kd
U23G C38U	9.73 nM
U23G C38A	35.2 nM
A24G A43G	27.9 nM
A24G A43U	55.4 nM
U29G U61C	59.2 nM
U29G U61A	28.1 nM
U23G G54U	11.1 nM
U23G G54A	14.4 nM
U29G G55A	7.74 nM
U29G G55U	6.64 nM
U29G G55C	5.81 nM
U29G C51G	4.37 nM
U29G C51A	8.11 nM
U29G C51U	8.19 nM
U29G A43U	44 nM
U29G A43G	14 nM
U29G G44U	8.78 nM
U29G G44A	94.7 nM
A24G G44A	18.5 nM
U23G A67G	6.23 nM
U23G A67U	7.58 nM
U23G A67C	4.59 nM
A24G C33G	8.38 nM
A24G C33U	5.71 nM

Variant	Kd
U22G U60G	7.18 nM
U22G U60A	9.43 nM
U22G U60C	10.8 nM
U23G G32A	5.52 nM
U23G G32U	6.92 nM
U23A A24G	6.07 nM
U23C A24G	5.24 nM
A24G C53G	7.46 nM
A24G C53U	4.2 nM
U23G G48U	7.64 nM
U23G G48A	11 nM
U23G U29G	5.13 nM
U23G U29C	5.67 nM
U23G U29A	5.6 nM
C27G U29G	5.43 nM
A24G G30U	7.16 nM
A24G G30A	5.17 nM
A24G A52G	5.14 nM
A24G A52U	14.2 nM
A24G C40G	6.34 nM
U23G C35U	11.5 nM
U23G C35G	7.07 nM
A24G U60C	12.8 nM
A24G U28C	12.3 nM

Variant	Kd
A24G U28A	3.42 nM
A24G U28G	8.97 nM
U29G C36U	9.64 nM
U29G C36G	8.06 nM
U29C U61A	38 nM
U29G C40G	5.85 nM
U29G C40U	56.1 nM
U23G G42U	13.1 nM
U23G G42A	60.7 nM
U23G U60G	4.68 nM
U23G U60A	12.9 nM
U23G U60C	11.9 nM
U23G U47A	13.5 nM
U23G U47G	6.6 nM
A24G A39U	29.5 nM
A24G A39G	10.2 nM
U29G U60C	11.4 nM
U29G U60A	13.2 nM
U28C A39U	51.1 nM
U23G U41G	5.48 nM
U23G U41A	66.7 nM
U23G U41C	93.8 nM
U23G C25G	5.84 nM
U23G C25U	5.73 nM

Variant	Kd
U23G G62A	15.5 nM
U23G G62U	9.09 nM
U29A C53U	5.35 nM
A24G C35U	9.45 nM
U29A A39U	20.9 nM
U29A A39G	5.71 nM
U29A U41G	6.07 nM
U29A U41C	79.2 nM
U23G C57U	5.72 nM
A24G C49U	13.4 nM
U28G A39G	11.2 nM
U29G C66U	4.32 nM
A24G C66U	5.38 nM
U29C C36U	6 nM
A24G G64A	7.13 nM
A24G G64C	5.75 nM
A24G G64U	6.61 nM
C25U U29G	6.54 nM
A24G C51U	8.86 nM
C25U U41G	6.6 nM
U22G U28C	8.17 nM
U22G U28A	5.81 nM
U22G U28G	6.89 nM
